Bioassay records deposited in PubChem BioAssay by several laboratories.
PLAP act – PLAP enzyme activators, biochemical, luminescence, HTS; Alkaline phosphatase, placental type (Homo sapiens), P05187; purified PLAP enzyme, luminescent substrate read-out; stronger effect = higher value; activation fold at 20 µM; 1.2% of 96,000 active; in the data active = activation fold above about 2
PostGolgi ctrl – growth inhibition of yeast control strain, primary screen, counter-screen for post-Golgi transport modulator project. efflux-deficient yeast background strain, growth absorbance A615, 16 h. inhibition, % at 10 µM. 5% of 98,000 active. AID 738, 2007
Ecoli WT expand – growth inhibitors of wild-type E. coli, primary screen, strain BW25113, expanded library, OD600 | 0.15% of 98,000 active | OD600 absorbance | AID 710, 2007 | growth inhibition, % at 100 µM;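 active = growth inhibition above about 50% at one test dose, limit read from the data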;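 also: growth measured after 20 h incubation at 37 °C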
HePTP inhibitor – inhibitors of human HePTP phosphatase, primary screen, biochemical, absorbance, leukemia target. AID 521, 2006. recombinant HePTP phosphatase activity, OD absorbance. inhibition, % at 20 µM. 0.64% of 110,000 active; in the data active = inhibition above about 50%;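 also: plate controls were vehicle for no effect and reference inhibitor for full effect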
Target sequence (P35236 whole entry, looked up): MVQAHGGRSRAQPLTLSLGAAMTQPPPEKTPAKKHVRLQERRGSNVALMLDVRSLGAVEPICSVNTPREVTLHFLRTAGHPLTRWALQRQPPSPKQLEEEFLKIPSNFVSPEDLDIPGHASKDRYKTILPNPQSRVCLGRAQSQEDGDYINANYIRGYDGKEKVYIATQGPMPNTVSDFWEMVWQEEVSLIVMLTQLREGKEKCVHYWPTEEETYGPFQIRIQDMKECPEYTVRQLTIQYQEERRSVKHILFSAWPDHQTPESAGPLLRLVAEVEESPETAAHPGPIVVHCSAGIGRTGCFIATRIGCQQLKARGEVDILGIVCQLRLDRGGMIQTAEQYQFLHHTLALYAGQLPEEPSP
tolC growth inh – growth inhibitors of E. coli tolC mutant, primary screen, strain BW25113 ΔtolC::kan, 384-well; OD615; growth inhibition, % at 10 µM (by protocol); 2.2% of 65,000 active;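 active = growth inhibition at or above a cutoff equal to the mean over every tested compound plus 3 SD, cut at about 60% in these data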;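 also: growth measured after 20 h incubation at 37 °C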
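Test system: E. coli BW25113 ΔtolC::kan bacteria; incubation: 37 °C, 20 h exposure; medium: LB broth supplemented with 50 µg/mL kanamycin; read-out basis: percent growth inhibition; signal: A615 absorbance measurement; compound: 10 µM final, single dose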
PostGolgi yeast – phenotypic screen on post-Golgi transport, primary screen. post-Golgi transport phenotypic cell assay. inhibition, % at 10 µM. 0.9% of 98,000 active;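 also: yeast cells grown in 1536-well plates; yeast grown about 18 h at 30C before absorbance read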
* marks the source's active call; other numbers are inactive results; · = no result shown. Rows were chosen to be rich in hits. Some 5.4% of all compounds tested hit in one or more screens of this group. Rule as the data show it, unless noted: active = inhibition above about 30%; inactive = the rest.

SMILES | PLAP act | PostGolgi ctrl | Ecoli WT expand | HePTP inhibitor | tolC growth inh | PostGolgi yeast
CSc1nc(C)cc(C)c1C#N | 1.2 | 4 | 2 | · | · | 15
Cc1cc(C)c2c(c1)-c1cc(C)nn1C(c1ccc3c(c1)OCO3)N2 (stereo not drawn) | 1.1 | 47* | -11 | -6 | 27 | 16
CCOC(=O)c1c(-c2ccc(OC)cc2)csc1NC(=O)CSc1ccccc1 | 0.8 | 1 | -16 | · | · | -8
O=c1cc(N2CCCCC2)c(-c2ccccc2)nn1Cc1ccccc1Cl | 1.2 | 44* | -7 | · | · | -4
COc1ccc(Cl)cc1C(=O)Nc1cc(C)cc(C)n1 | · | · | · | -3 | · | ·
COc1nc(N(c2ccccc2)c2ccccc2)nc(-n2ccnc2)n1 | 1 | 96* | 25 | 3 | 94* | 94*
Cc1nc(SCC(=O)NCc2ccccc2)c2oc3ccccc3c2n1 | 0.8 | 7 | -11 | · | · | -2
CCc1c(C(=O)Nc2cc(C)ccc2OC)[nH]c(C)c1C(C)=O | 0.8 | 55* | -19 | 12 | -4 | 29
COc1nc(Nc2ccc(Cl)c(Cl)c2)nc(N(C)C)n1 | · | · | · | 5 | · | ·
O=C(COc1ccccc1)Nc1ccccc1-c1ccccc1 | · | · | · | -5 | · | ·
COc1ccc2[nH]c3c(=O)n(CCCCC(=O)NCCN4CCCC4)c(=S)[nH]c3c2c1 | 1.5 | 7 | 2 | 3 | 61* | 5
Cc1ccc(C(=O)NNC(=O)C2CCN(Cc3ccc(Cl)c(Cl)c3)CC2)cc1 | 1.1 | 14 | -5 | · | · | 3
CSc1nc2ncc3c(n2n1)CC1c2ccccc2CCN1C3=O (stereo not drawn) | 1.3 | 32* | -1 | · | · | 3
COc1ccc(-c2[nH]ncc2/C=C(\C#N)C(=O)NC2CC2)cc1 | 2.6* | 10 | -3 | · | · | 27
CN(C)/C=C/C(=O)c1cccc(Cl)c1 | 1.2 | 45* | -2 | · | · | 0
O=C(O)C1CC(=O)N(c2ccc(Br)cc2)C1 (stereo not drawn) | 1 | 42* | -2 | -3 | -21 | -7
COc1ccc(-c2nc(-c3ccccc3)c(-c3cc([N+](=O)[O-])ccc3C)[nH]2)cc1O | 1.3 | 31* | -7 | · | · | 20
CCOC(=O)N1CCC(NC(=O)CC(NS(=O)(=O)c2ccc(Cl)cc2)c2ccco2)CC1 (stereo not drawn) | 1.3 | 8 | -3 | 14 | 24 | 17
c1ccc(Nc2nc(N3CCCCC3)nc(N3CCCCC3)n2)cc1 | 0.7 | 53* | -19 | · | · | -4
COCCn1c(SCC(=O)Nc2cc(C)on2)nnc1-c1c[nH]c2ccccc12 | 1 | 4 | 6 | 1 | -2 | -4
CC(=O)Nc1nnc(SCC(=O)NCCOc2ccccc2)s1 | 0.9 | 51* | -2 | 6 | -9 | 5
Cc1cc(=O)n2c(-c3ccccc3C)n[nH]c2n1 | 0.8 | 5 | -8 | 2 | -36 | 31*
CCOC(=O)C1Cn2c(nc3c(c2=O)C2(CCCC2)Cc2ccccc2-3)S1 (stereo not drawn) | 1.5 | 38* | -6 | -2 | 17 | -3
O=C(NCCCO)C(=O)NCCc1ccccc1 | · | · | · | 2 | · | ·
Cc1onc(-c2c(F)cccc2Cl)c1C(=O)NC1CCSC1=O (stereo not drawn) | 2.1* | -2 | 1 | · | · | -2
SMILES | PLAP act | PostGolgi ctrl | Ecoli WT expand | HePTP inhibitor | tolC growth inh | PostGolgi yeast
O=C1OC(c2ccccc2)=C/C1=C/c1ccc(Br)cc1 | · | · | · | 1 | · | ·
CNC(=O)c1cc2c(=O)n3cc(C)ccc3nc2n(C(C)C)c1=N | 1.1 | 4 | -4 | 2 | -6 | 20
CC1CCCN(C(C(=O)Nc2ccc3c(c2)OCO3)c2ccccc2)C1 (stereo not drawn) | 2* | 20 | 16 | 8 | 9 | 3
CC1CCN(S(=O)(=O)c2cccc(-c3nnc(-c4cccnc4)o3)c2)CC1 | 0.8 | 13 | 0 | -7 | -3 | -4
O=C(O)CSc1nnc(CNc2ccc(Cl)cc2)n1Cc1ccccc1 | 1.5 | -12 | -4 | 1 | 4 | 0
CCCC(=Nc1cccc([N+](=O)[O-])c1)C1=C(O)CC(C)(C)CC1=O | · | · | · | 61* | · | ·
CC1Cc2cc(-c3csc(NC(=O)Cc4cccs4)n3)ccc2N1S(C)(=O)=O (stereo not drawn) | 1.4 | 25 | -13 | 6 | 63* | -28
CCOc1cccc(Nc2cc3n(c(=O)n2)CCc2cc(OC)c(OC)cc2-3)c1 | 1.1 | 12 | -8 | · | · | -6
COc1ccc(/C=N/Nc2ccc(Br)cc2)cc1[N+](=O)[O-] | · | · | · | 5 | · | ·
CC(=O)Nc1nc(C2CC2)cc(-c2ccco2)c1C#N | · | · | · | 3 | · | ·
CC(C)c1cc(=O)oc2c3c4c(cc12)CCCN4CCC3 | 2* | -1 | 1 | 6 | 23 | 13
CCC1CCc2c(sc(NC(=O)C3C4CCC(C4)C3C(=O)O)c2C(N)=O)C1 (stereo not drawn) | · | · | · | 3 | · | ·
Cc1ccc(S(=O)(=O)N2CCN(C3CCN(Cc4ccccc4)CC3)CC2)cc1 | 1.6 | 24 | 6 | 11 | -6 | 70*
CCC(NC(=O)Nc1nnc(C(F)(F)F)s1)(C(F)(F)F)C(F)(F)F | 1 | 17 | 58* | 8 | 4 | -4
O=C(CSc1nnc(-c2ccco2)n1Cc1ccco1)NCc1ccccc1 | 1 | 2 | 4 | · | · | -4
CC(=O)NC(CCS(C)(=O)=O)C(=O)Nc1cc(Cl)ccc1Cl (stereo not drawn) | 1.1 | 32* | 7 | 3 | -21 | -3
c1ccc2c3c([nH]c2c1)-c1[nH]ncc1CC3 | 1.4 | 1 | 30 | 12 | 7 | -3
CCc1cc2c(CN3CCN(CC)CC3)cc(=O)oc2cc1O | 1.4 | 1 | 7 | -12 | 1 | 5
CCOc1cc(/C=C2/SC(=S)NC2=O)cc(Cl)c1OCc1ccc(Cl)cc1Cl | · | · | · | 84* | · | ·
COc1cccc(-c2nnc(NC(=O)c3cccc(F)c3)o2)c1 | · | · | · | -2 | 100* | ·
O=C(Nc1ccccc1N1CCCC1)c1ccco1 | 0.8 | 19 | 5 | 2 | -11 | 11
CCCC12C(=O)C(C)(C(c3ccccc3)=C1c1ccccc1)C1C(=O)N(c3cccc(Br)c3)C(=O)C12 (stereo not drawn) | · | · | · | 2 | · | ·
Cc1ccc(-c2cc(-c3ccccc3Cl)[nH]n2)c(O)c1 | 1.2 | 38* | 13 | 1 | 17 | -15
Cc1nc(NC(=O)c2ccccc2)sc1-c1csc(NCCc2ccccc2)n1 | 1.4 | 12 | -30 | · | · | -8
O=S(=O)(c1ccc(F)c(Cl)c1)N1CCCC1 | 1 | 2 | 7 | 8 | -8 | -4
SMILES | PLAP act | PostGolgi ctrl | Ecoli WT expand | HePTP inhibitor | tolC growth inh | PostGolgi yeast
Oc1ccc(-c2[nH]ncc2-c2ccc(Cl)cc2)c(O)c1 | 1.6 | 23 | 30 | -1 | 100* | -4
O=C1CCC(=O)N1CN(C(=O)c1ccco1)c1ccccc1 | 1.2 | -7 | -4 | -3 | -5 | -2
CC(=O)Nc1ccc(S(=O)(=O)N2CCC(n3cnc4cc(F)ccc43)CC2)cc1 | 1.2 | -5 | 6 | 7 | 19 | 6
CC1CCN(C(=O)Cn2c(=O)n(Cc3ccc4c(c3)OCO4)c(=O)c3ccccc32)CC1 | 1.4 | 9 | -9 | -4 | 14 | 12
COC(=O)c1cn[nH]c1NC(=S)Nc1ccc(Cl)c(Cl)c1 | 2.5* | 42* | -6 | · | · | -3
Cc1cc(C)cc(NC(=O)c2nnn(Cc3cc(C)ccc3C)c2N)c1 | 0.8 | 37* | -4 | 8 | 32 | -8
